Shown are actives, neighbours in structure and some others; about 4.7% of the full set was active somewhere.
MC4R antag cAMP: blocks human MC4R cAMP signaling; P32245; MC4R-expressing cells, MTII-stimulated cAMP, LANCE TR-FRET; inhibition, % at 6.5 µM; hit rate 0.48% among 360,000; AID 540295;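 active = inhibition above its plate's cutoff, the mean of tested wells on that plate plus 3 SD, cut at about 29% in these data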;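 note: 0% = Melanotan II alone and 100% = Melanotan II plus saturating MCL0020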
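System: U2OS cells stably expressing human melanocortin 4 receptor (MC4R). Reagent: Melanotan II challenge after compound preincubation. Doses: 6.5 µM. Times: 30-min compound, 1-h challenge, 1-h detection, room temperature. Measured by: TR-FRET with Eu-cAMP and labeled anti-cAMP, 671 nm. Replicates: singlicate.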
HTR2A ag: mouse HTR2A agonism via beta-arrestin recruitment; P35363; CHO-K1 mHTR2A beta-arrestin complementation, luminescence; percent of 30 µM serotonin response; activation, % at 7.6 µM; hit rate 0.66% among 360,000;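 active = activation above a run cutoff, the mean activation of all tested compounds plus 3 SD, cut at about 14% in these data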;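 note: 0% = plate median of compound wells and 100% = 30 µM serotonin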
Target sequence (P35363 whole entry, looked up): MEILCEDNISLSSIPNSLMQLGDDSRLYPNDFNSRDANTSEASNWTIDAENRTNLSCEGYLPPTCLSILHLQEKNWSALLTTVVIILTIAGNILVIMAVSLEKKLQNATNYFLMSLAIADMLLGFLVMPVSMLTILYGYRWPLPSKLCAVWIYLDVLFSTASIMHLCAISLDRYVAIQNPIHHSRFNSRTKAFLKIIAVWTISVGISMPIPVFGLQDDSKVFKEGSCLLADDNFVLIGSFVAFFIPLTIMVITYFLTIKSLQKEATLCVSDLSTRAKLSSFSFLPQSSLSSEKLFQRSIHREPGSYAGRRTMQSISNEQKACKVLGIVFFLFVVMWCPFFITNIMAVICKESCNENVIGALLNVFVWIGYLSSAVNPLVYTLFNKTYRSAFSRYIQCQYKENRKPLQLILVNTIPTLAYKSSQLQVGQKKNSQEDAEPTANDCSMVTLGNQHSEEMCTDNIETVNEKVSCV
AHR act: human AHR activation; P35869; AHR-responsive luciferase reporter cells, luminescence; activation, % at 5 µM; hit rate 2.5% among 320,000; AID 2796; in the data active = activation above about 47%;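 note: 0% = vehicle wells and 100% = reference agonist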
FXN GAA850 act: frataxin GAA850 promoter activation; AID 540364; activation, % at 6 µM; HEK293 lucGAA850 FXN promoter luciferase reporter, 24 h; percent of 10 µM SAHA response; hit rate 0.56% among 360,000;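 active = activation above the average of all compounds screened plus 3 SD, cutoff fixed separately per campaign, cut at about 7.5% in these data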;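 note: 0% = DMSO wells and 100% = 10 µM SAHA wells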
MC4R barr agon: activates human MC4R beta-arrestin recruitment; U2OS MC4R beta-arrestin complementation, luminescence; percent of melanotan II response, DMSO zero; activation, % at 8.9 µM; P32245; hit rate 0.98% among 360,000;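 active = activation above a per-plate cutoff, the mean activation of sample wells on that plate plus 3 SD, cut at about 8% in these data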
The depositor's hits bear a star; · = no result shown.

SMILES | MC4R antag cAMP | HTR2A ag | AHR act | FXN GAA850 act | MC4R barr agon
O=C(Nc1ccccc1)SC1CCCCC1 | 5.9 | 2.2 | · | 5.2 | 0.0
CC(C)CC(OC(=O)c1nsc(Cl)c1Cl)C(=O)NCc1cccs1 (centres undefined) | 5.3 | 2.2 | 1.3 | 0.9 | -0.3
O=C(OCCNc1nc(-c2ccccc2)nc2ccccc12)c1cccnc1 | -0.2 | 1.6 | 47.9* | 1.6 | -1.0
O=C(O)COc1ccccc1/C=N/NC(=O)COc1ccc(-c2ccccc2)cc1 | 13.6 | -1.8 | 68.3* | -0.6 | 0.9
Cc1cc(C(=O)Nc2ccc(N3CCOCC3)c3nonc23)ccc1[N+](=O)[O-] | -19.9 | 4.2 | 1.7 | 5.3 | 4.0
COc1ccc(CN=Cc2[nH]c3ccc(Br)c(Cl)c3c2O)cc1 | -1.8 | 1.2 | 57.2* | -2.5 | 0.4
COc1ccc(S(=O)(=O)Nc2ccc(O)c3ccccc23)cc1 | -6.4 | -0.1 | 61.4* | 0.9 | 0.2
COc1ccccc1C(=O)NC(=O)CSc1nnnn1C | 12.6 | 5.9 | 1.6 | 0.5 | 1.0
COc1ccc(-c2nn(-c3ccccc3)cc2C(=O)Nc2ccc(C(=O)O)cc2)cc1OC | 20.8 | 1.6 | 3.2 | -0.2 | -0.5
CCc1ccc(-n2c(=S)sc3c(=O)[nH]c(SCC(=O)NC4CCCCC4)nc32)cc1 | 4.0 | 1.6 | · | 2.0 | 1.0
C#CCNC(=O)C[C@@H]1C[C@@]2(C(=O)OCC)CCCC=C2N(Cc2ccc3c(c2)OCO3)C1=O | · | 9.6 | · | · | ·
O=C(COC(=O)Cc1c(Cl)cccc1Cl)Nc1ccc(OC(F)(F)F)cc1 | 15.1 | -0.1 | 67.4* | 1.8 | 3.3
O=C(Cn1cnc2ccccc2c1=O)c1ccccc1 | 3.5 | 2.2 | 47.7* | -0.2 | 4.3
Cc1csc2ncc(C(=O)Nc3ccccc3F)c(=O)n12 | 5.3 | 1.4 | 59.9* | 5.3 | 0.5
N#CCC(=O)Nc1ccc(C(=O)Nc2cccc(S(=O)(=O)N3CCCC3)c2)cc1 | 7.4 | 3.6 | · | -0.6 | 0.3
OC1CCN(c2cc(-c3ccccc3)nc3cc(-c4ccc(F)cc4)nn23)CC1 | 2.0 | 0.1 | 2.5 | 2.0 | -0.5
CC(C)=CCC[C@H](C)C[C@@H]1Cc2[nH][nH]c(=O)c2[C@@H](c2ccc(F)cc2)O1 | · | -2.6 | · | · | ·
CN(C)c1ccc(C(O)Cc2nc3ccccc3n2C)cc1 (centres undefined) | -1.0 | -2.7 | 60.1* | -2.8 | -1.7
Oc1ccccc1CNc1cnc2ccccc2c1 | 0.5 | -4.0 | 48.9* | 3.3 | -2.2
O=C(O)C1=CCC(c2ccc(Cl)c(Cl)c2)N(S(=O)(=O)c2ccc(F)cc2)C1c1cccc(F)c1 (centres undefined) | · | 5.4 | · | · | ·
O=C(CSc1ccc(-c2ccc3c(c2)OCO3)nn1)Nc1nccs1 | 2.5 | -3.9 | 16.9 | 1.1 | 9.5*
COc1ccccc1C(O)Cc1nc2ccccc2n1C (centres undefined) | 4.0 | -5.5 | 1.8 | 2.6 | -0.7
O=c1c2ccccc2nc(-c2ccccc2)n1CCCn1ccnc1 | 2.5 | 2.5 | 56.1* | -0.2 | -1.4
CN1C(=O)C2(N=c3ccccc3=N2)c2ccccc21 | -5.6 | 3.2 | 51.4* | 7.1 | -0.7
O=C(c1ccc(-c2ccc([N+](=O)[O-])cc2)o1)N1CCCC(C(F)(F)F)C1 (centres undefined) | 1.4 | -7.5 | -4.9 | 0.5 | -1.0
SMILES | MC4R antag cAMP | HTR2A ag | AHR act | FXN GAA850 act | MC4R barr agon
COc1cc2c(cc1NC(=O)COC(=O)[C@@H](NS(=O)(=O)c1cccc(Cl)c1)C(C)C)oc1ccccc12 | 10.4 | -5.8 | 57.3* | 1.1 | 0.4
FC(F)(F)C1=NNC(c2ccc3ccccc3c2)=NN1 | -0.9 | -0.7 | · | -0.2 | -0.3
N#CCCN/N=C(/Cc1nc2ccccc2[nH]1)c1ccc(Cl)cc1 | · | · | 47.7* | · | ·
C[C@@H]1CN([C@@H](C)CO)C(=O)CCCn2nncc2CO[C@@H]1CN(C)C(=O)c1ccccc1 | -0.1 | -0.8 | · | 1.7 | -1.2
Nc1nc(-c2c[nH]c3ccccc23)cs1 | 3.0 | -0.4 | 57.8* | -0.6 | 1.1
CC(C)(C)C(=O)Nc1ccc(/C=C/C(=O)c2ccco2)cc1 | -0.1 | -1.0 | 16.4 | 4.2 | -2.4
CC(C)Cc1nnc(NC(=O)C2=COCCO2)s1 | 12.2 | 3.6 | 6.5 | 0.2 | 0.3
O=C(COC(=O)[C@@H]1CCCN1C(=O)c1cccs1)Nc1cccc(Cl)c1 | 8.1 | -1.1 | 0.5 | 0.4 | 2.3
COc1cc2c(cc1OC)CN(C(=O)CCNC(=O)c1ccccc1Cl)CC2 | 1.2 | 2.7 | 0.3 | 0.6 | -2.9
CCOC(=O)N1CCC(Nc2ncnc3c2cnn3-c2ccc(C)cc2C)CC1 | 17.7 | 14.5* | -2.0 | -2.1 | -1.1
O=C(CSc1ccc(-c2cccc([N+](=O)[O-])c2)nn1)N1CCCC1 | 3.0 | -2.0 | 4.4 | 3.1 | -0.7
CC(=O)Oc1c(Br)cc(N(C(C)=O)S(=O)(=O)c2ccccc2)c2ccccc12 | -3.8 | 10.7 | 47.6* | -0.4 | 0.8
COc1ccc(S(=O)(=O)N2CCCCC2)cc1NC(=O)CCNC(=O)c1ccco1 | -1.4 | 4.4 | · | 0.9 | -1.8
CCOC(=O)C1=Nc2ccccc2C1=[N+]=[N-] | 3.6 | -3.0 | 66.2* | -1.6 | -0.2
Brc1ccc(Oc2nsnc2N2CCOCC2)cc1 | 13.1 | 2.0 | 55.9* | 1.5 | 6.8
O=C(c1ccccc1)c1ccc(Oc2ccc([N+](=O)[O-])cc2[N+](=O)[O-])cc1 | -7.3 | -0.6 | · | -3.1 | -1.8
CCOc1ccccc1NC(=O)Cn1nnc(C(=O)NCc2ccco2)c1N | -29.3 | -1.9 | 63.8* | 5.2 | -2.3
Cc1ccc(Nc2ncnc3ccccc23)cc1 | 1.2 | 9.4 | 65.2* | 7.0 | 0.0
O=C(CC12CC3CC(CC(C3)C1)C2)NC(=S)N1CCCCC1 | 1.0 | 9.7 | 0.7 | 3.7 | -0.6
CCN(CC)CCNC1=NCCn2c1cc1cc(OC)ccc12 | -3.7 | -5.8 | 57.9* | -3.7 | 1.5
COc1cc(S(=O)(=O)NCC(c2ccco2)N2CCCCC2)ccc1NC(C)=O (centres undefined) | 5.1 | 3.0 | 0.9 | 0.5 | -2.4
Clc1ccc(-c2nnc(-c3ccc4ccccc4c3)o2)cc1 | 5.9 | 0.4 | · | 0.6 | 1.4
CN(Cc1ccc2nsnc2c1)C(=O)C1CCC(=O)N(CCc2ccccc2)C1 (centres undefined) | -4.5 | 5.3 | · | 0.7 | 1.4
COc1cccc(/C=C/C(=O)OCC(=O)Nc2cccc(S(=O)(=O)NC3=NCCCCC3)c2)c1 | 8.9 | 4.2 | 0.2 | 0.6 | -1.2
COc1ccc(C(=O)Nc2cc(C(=O)c3ccccc3)c(C)oc2=O)cc1 | 22.1 | -1.6 | 3.0 | 11.9* | -0.8
CCc1ccc(C(=O)CSc2n[nH]c(C)n2)cc1 | 10.3 | 1.9 | 55.5* | -0.3 | 2.0
Cc1cc(C2(c3ccc(O)c(C)c3)C(=O)Nc3ccccc32)ccc1O | 9.5 | 7.9 | 9.2 | 0.3 | 7.9

Bioassay records from PubChem BioAssay.
